Tested on: U2OS
Experiment: Multiplex assay against U2OS
Assay type: toxicity, cell-based
Conditions: human
Method in brief: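 Tubulin, mitochondrial-mass and membrane-permeability phenotypes are per cents of healthy-nucleus cells. Cells were gated by CellPathfinder machine learning into Hoechst high-intensity objects or normal cells, normal cells into healthy, pyknosed or fragmented nuclei, and pyknosed cells into mitotic or apoptotic. Before that, live cells stained at seeding with Hoechst33342, BioTracker Green Microtubule Cytoskeleton Dye, MitoTracker Red and Annexin V Alexa Fluor 680 were imaged on a CQ1 microscope at 37°C and 5% CO2 after compound addition.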

[1] = 12 h, 1 µM, compound concentration 1 uM, replicate 1
[2] = 12 h, 1 µM, compound concentration 1 uM, replicate 2
[3] = 12 h, 10 µM, compound concentration 10 uM, replicate 1
[4] = 12 h, 10 µM, compound concentration 10 uM, replicate 2
[5] = 24 h, 1 µM, compound concentration 1 uM, replicate 1
[6] = 24 h, 1 µM, compound concentration 1 uM, replicate 2
[7] = 24 h, 10 µM, compound concentration 10 uM, replicate 1
[8] = 24 h, 10 µM, compound concentration 10 uM, replicate 2
[9] = 48 h, 1 µM, compound concentration 1 uM, replicate 1
[10] = 48 h, 1 µM, compound concentration 1 uM, replicate 2
[11] = 48 h, 10 µM, compound concentration 10 uM, replicate 1
[12] = 48 h, 10 µM, compound concentration 10 uM, replicate 2

Cc1cc(=O)n(C)c2cc(N3C(=O)CC[C@H](NS(=O)(=O)CC(C)C)[C@H]3c3ccc(Cl)cc3)ccc12
Population Apoptotic (%) [1]: 87% | Population Fragmented Nuclei (%) [1]: 24% | Population Healthy Nuclei (%) [1]: 66% | Population Hoechst High Intensity Objects (%) [1]: 3% | Population Membrane Permeable-Phenotype (%) [1]: 3% | Population Mitochondria Different-Phenotype (%) [1]: 1% | Population Mitotic Cells (%) [1]: 12% | Population Normal (%) [1]: 96% | Population Pyknosed Nuclei (%) [1]: 9% | Population Tubulin-Different-Phenotype (%) [1]: 1% | Total Cell Count [1]: 263 | Population Apoptotic (%) [2]: 63% | Population Fragmented Nuclei (%) [2]: 21% | Population Healthy Nuclei (%) [2]: 68% | Population Hoechst High Intensity Objects (%) [2]: 1% | Population Membrane Permeable-Phenotype (%) [2]: 2% | Population Mitochondria Different-Phenotype (%) [2]: 2% | Population Mitotic Cells (%) [2]: 36% | Population Normal (%) [2]: 98% | Population Pyknosed Nuclei (%) [2]: 10% | Total Cell Count [2]: 110 | Population Apoptotic (%) [3]: 57% | Population Fragmented Nuclei (%) [3]: 21% | Population Healthy Nuclei (%) [3]: 55% | Population Hoechst High Intensity Objects (%) [3]: 5% | Population Membrane Permeable-Phenotype (%) [3]: 63% | Population Mitochondria Different-Phenotype (%) [3]: 44% | Population Mitotic Cells (%) [3]: 42% | Population Normal (%) [3]: 94% | Population Pyknosed Nuclei (%) [3]: 23% | Population Tubulin-Different-Phenotype (%) [3]: 65% | Total Cell Count [3]: 240 | Population Fragmented Nuclei (%) [4]: 16% | Population Healthy Nuclei (%) [4]: 60% | Population Hoechst High Intensity Objects (%) [4]: 3% | Population Membrane Permeable-Phenotype (%) [4]: 35% | Population Mitochondria Different-Phenotype (%) [4]: 68% | Population Normal (%) [4]: 96% | Population Tubulin-Different-Phenotype (%) [4]: 60% | Total Cell Count [4]: 83 | Population Apoptotic (%) [5]: 74% | Population Fragmented Nuclei (%) [5]: 20% | Population Healthy Nuclei (%) [5]: 68% | Population Hoechst High Intensity Objects (%) [5]: 3% | Population Membrane Permeable-Phenotype (%) [5]: 6% | Population Mitochondria Different-Phenotype (%) [5]: 3% | Population Mitotic Cells (%) [5]: 25% | Population Normal (%) [5]: 96% | Population Pyknosed Nuclei (%) [5]: 11% | Population Tubulin-Different-Phenotype (%) [5]: 4% | Total Cell Count [5]: 322 | Population Apoptotic (%) [6]: 82% | Population Fragmented Nuclei (%) [6]: 18% | Population Healthy Nuclei (%) [6]: 69% | Population Hoechst High Intensity Objects (%) [6]: 1% | Population Membrane Permeable-Phenotype (%) [6]: 9% | Population Mitochondria Different-Phenotype (%) [6]: 2% | Population Mitotic Cells (%) [6]: 17% | Population Normal (%) [6]: 98% | Population Tubulin-Different-Phenotype (%) [6]: 6% | Total Cell Count [6]: 146 | Population Apoptotic (%) [7]: 71% | Population Fragmented Nuclei (%) [7]: 20% | Population Healthy Nuclei (%) [7]: 56% | Population Hoechst High Intensity Objects (%) [7]: 5% | Population Membrane Permeable-Phenotype (%) [7]: 25% | Population Mitochondria Different-Phenotype (%) [7]: 40% | Population Mitotic Cells (%) [7]: 28% | Population Normal (%) [7]: 94% | Population Pyknosed Nuclei (%) [7]: 23% | Population Tubulin-Different-Phenotype (%) [7]: 28% | Total Cell Count [7]: 262 | Population Apoptotic (%) [8]: 81% | Population Fragmented Nuclei (%) [8]: 26% | Population Healthy Nuclei (%) [8]: 62% | Population Hoechst High Intensity Objects (%) [8]: 2% | Population Membrane Permeable-Phenotype (%) [8]: 36% | Population Mitochondria Different-Phenotype (%) [8]: 59% | Population Mitotic Cells (%) [8]: 18% | Population Normal (%) [8]: 97% | Population Pyknosed Nuclei (%) [8]: 10% | Population Tubulin-Different-Phenotype (%) [8]: 50% | Total Cell Count [8]: 108 | Population Apoptotic (%) [9]: 77% | Population Fragmented Nuclei (%) [9]: 14% | Population Healthy Nuclei (%) [9]: 73% | Population Hoechst High Intensity Objects (%) [9]: 1% | Population Membrane Permeable-Phenotype (%) [9]: 4% | Population Mitochondria Different-Phenotype (%) [9]: 3% | Population Mitotic Cells (%) [9]: 22% | Population Normal (%) [9]: 98% | Population Pyknosed Nuclei (%) [9]: 11% | Population Tubulin-Different-Phenotype (%) [9]: 2% | Total Cell Count [9]: 508 | Population Apoptotic (%) [10]: 95% | Population Fragmented Nuclei (%) [10]: 15% | Population Membrane Permeable-Phenotype (%) [10]: 6% | Population Mitochondria Different-Phenotype (%) [10]: 5% | Population Mitotic Cells (%) [10]: 5% | Population Pyknosed Nuclei (%) [10]: 10% | Population Tubulin-Different-Phenotype (%) [10]: 4% | Total Cell Count [10]: 199 | Population Apoptotic (%) [11]: 84% | Population Fragmented Nuclei (%) [11]: 25% | Population Healthy Nuclei (%) [11]: 51% | Population Hoechst High Intensity Objects (%) [11]: 6% | Population Membrane Permeable-Phenotype (%) [11]: 15% | Population Mitochondria Different-Phenotype (%) [11]: 15% | Population Mitotic Cells (%) [11]: 15% | Population Normal (%) [11]: 93% | Population Pyknosed Nuclei (%) [11]: 22% | Population Tubulin-Different-Phenotype (%) [11]: 10% | Total Cell Count [11]: 331 | Population Apoptotic (%) [12]: 71% | Population Fragmented Nuclei (%) [12]: 21% | Population Healthy Nuclei (%) [12]: 60% | Population Hoechst High Intensity Objects (%) [12]: 5% | Population Membrane Permeable-Phenotype (%) [12]: 30% | Population Mitochondria Different-Phenotype (%) [12]: 35% | Population Mitotic Cells (%) [12]: 28% | Population Normal (%) [12]: 94% | Population Pyknosed Nuclei (%) [12]: 18% | Population Tubulin-Different-Phenotype (%) [12]: 23% | Total Cell Count [12]: 120

N[C@](CC1c2ccccc2Oc2ccccc21)(C(=O)O)[C@H]1C[C@@H]1C(=O)O
Population Apoptotic (%) [1]: 80% | Population Fragmented Nuclei (%) [1]: 22% | Population Healthy Nuclei (%) [1]: 67% | Population Hoechst High Intensity Objects (%) [1]: 1% | Population Membrane Permeable-Phenotype (%) [1]: 6% | Population Mitochondria Different-Phenotype (%) [1]: 2% | Population Mitotic Cells (%) [1]: 20% | Population Normal (%) [1]: 98% | Population Pyknosed Nuclei (%) [1]: 9% | Population Tubulin-Different-Phenotype (%) [1]: 4% | Total Cell Count [1]: 218 | Population Apoptotic (%) [2]: 72% | Population Fragmented Nuclei (%) [2]: 10% | Population Healthy Nuclei (%) [2]: 79% | Population Membrane Permeable-Phenotype (%) [2]: 1% | Population Mitochondria Different-Phenotype (%) [2]: 8% | Population Mitotic Cells (%) [2]: 27% | Population Tubulin-Different-Phenotype (%) [2]: 3% | Total Cell Count [2]: 114 | Population Apoptotic (%) [3]: 84% | Population Fragmented Nuclei (%) [3]: 18% | Population Healthy Nuclei (%) [3]: 72% | Population Hoechst High Intensity Objects (%) [3]: 3% | Population Membrane Permeable-Phenotype (%) [3]: 5% | Population Mitochondria Different-Phenotype (%) [3]: 3% | Population Mitotic Cells (%) [3]: 16% | Population Normal (%) [3]: 96% | Population Pyknosed Nuclei (%) [3]: 8% | Population Tubulin-Different-Phenotype (%) [3]: 2% | Total Cell Count [3]: 295 | Population Apoptotic (%) [4]: 83% | Population Fragmented Nuclei (%) [4]: 19% | Population Healthy Nuclei (%) [4]: 76% | Population Hoechst High Intensity Objects (%) [4]: 0% | Population Membrane Permeable-Phenotype (%) [4]: 7% | Population Mitochondria Different-Phenotype (%) [4]: 0% | Population Normal (%) [4]: 100% | Population Pyknosed Nuclei (%) [4]: 4% | Total Cell Count [4]: 141 | Population Apoptotic (%) [5]: 78% | Population Fragmented Nuclei (%) [5]: 20% | Population Healthy Nuclei (%) [5]: 70% | Population Hoechst High Intensity Objects (%) [5]: 1% | Population Membrane Permeable-Phenotype (%) [5]: 1% | Population Mitochondria Different-Phenotype (%) [5]: 1% | Population Mitotic Cells (%) [5]: 21% | Population Normal (%) [5]: 98% | Population Pyknosed Nuclei (%) [5]: 8% | Population Tubulin-Different-Phenotype (%) [5]: 1% | Total Cell Count [5]: 272 | Population Apoptotic (%) [6]: 63% | Population Fragmented Nuclei (%) [6]: 14% | Population Healthy Nuclei (%) [6]: 77% | Population Hoechst High Intensity Objects (%) [6]: 0% | Population Membrane Permeable-Phenotype (%) [6]: 4% | Population Mitochondria Different-Phenotype (%) [6]: 5% | Population Mitotic Cells (%) [6]: 36% | Population Normal (%) [6]: 99% | Population Tubulin-Different-Phenotype (%) [6]: 2% | Total Cell Count [6]: 137 | Population Apoptotic (%) [7]: 80% | Population Fragmented Nuclei (%) [7]: 13% | Population Healthy Nuclei (%) [7]: 79% | Population Hoechst High Intensity Objects (%) [7]: 3% | Population Membrane Permeable-Phenotype (%) [7]: 3% | Population Mitochondria Different-Phenotype (%) [7]: 3% | Population Mitotic Cells (%) [7]: 20% | Population Normal (%) [7]: 96% | Population Pyknosed Nuclei (%) [7]: 7% | Population Tubulin-Different-Phenotype (%) [7]: 1% | Total Cell Count [7]: 365 | Population Apoptotic (%) [8]: 81% | Population Fragmented Nuclei (%) [8]: 15% | Population Healthy Nuclei (%) [8]: 77% | Population Hoechst High Intensity Objects (%) [8]: 0% | Population Membrane Permeable-Phenotype (%) [8]: 8% | Population Mitochondria Different-Phenotype (%) [8]: 1% | Population Mitotic Cells (%) [8]: 18% | Population Normal (%) [8]: 99% | Population Pyknosed Nuclei (%) [8]: 6% | Population Tubulin-Different-Phenotype (%) [8]: 3% | Total Cell Count [8]: 164 | Population Apoptotic (%) [9]: 89% | Population Fragmented Nuclei (%) [9]: 14% | Population Healthy Nuclei (%) [9]: 75% | Population Hoechst High Intensity Objects (%) [9]: 2% | Population Membrane Permeable-Phenotype (%) [9]: 3% | Population Mitochondria Different-Phenotype (%) [9]: 1% | Population Mitotic Cells (%) [9]: 10% | Population Normal (%) [9]: 97% | Population Pyknosed Nuclei (%) [9]: 9% | Population Tubulin-Different-Phenotype (%) [9]: 1% | Total Cell Count [9]: 403 | Population Apoptotic (%) [10]: 85% | Population Fragmented Nuclei (%) [10]: 16% | Population Healthy Nuclei (%) [10]: 72% | Population Hoechst High Intensity Objects (%) [10]: 1% | Population Membrane Permeable-Phenotype (%) [10]: 5% | Population Mitochondria Different-Phenotype (%) [10]: 3% | Population Mitotic Cells (%) [10]: 15% | Population Normal (%) [10]: 98% | Population Pyknosed Nuclei (%) [10]: 10% | Population Tubulin-Different-Phenotype (%) [10]: 4% | Total Cell Count [10]: 190 | Population Apoptotic (%) [11]: 90% | Population Fragmented Nuclei (%) [11]: 15% | Population Healthy Nuclei (%) [11]: 77% | Population Hoechst High Intensity Objects (%) [11]: 1% | Population Membrane Permeable-Phenotype (%) [11]: 4% | Population Mitochondria Different-Phenotype (%) [11]: 3% | Population Mitotic Cells (%) [11]: 10% | Population Normal (%) [11]: 98% | Population Pyknosed Nuclei (%) [11]: 7% | Population Tubulin-Different-Phenotype (%) [11]: 2% | Total Cell Count [11]: 554 | Population Apoptotic (%) [12]: 81% | Population Fragmented Nuclei (%) [12]: 12% | Population Healthy Nuclei (%) [12]: 78% | Population Hoechst High Intensity Objects (%) [12]: 0% | Population Membrane Permeable-Phenotype (%) [12]: 7% | Population Mitochondria Different-Phenotype (%) [12]: 1% | Population Mitotic Cells (%) [12]: 18% | Population Normal (%) [12]: 100% | Population Pyknosed Nuclei (%) [12]: 9% | Population Tubulin-Different-Phenotype (%) [12]: 3% | Total Cell Count [12]: 238
